According to ChEMBL document CHEMBL1152585, “Identification of small molecule regulators of the nuclear receptor HNF4alpha based on naphthofuran scaffolds” (Bioorg Med Chem, 2009):
Activity calls are given as the source filed them. The calls are words filed in the database; no cut-off is given here.

Columns and labels:
[1] = target: T1, Hepatocyte nuclear factor 4-alpha (Homo sapiens) (UniProt P41235); experiment: Agonist activity at human full length HNF4alpha nuclear receptor expressed in human HepG2/C3A cells co-transfected with LexADBD assessed as increase in transcriptional activity at 12.5 uM by beta-galactosidase one hybrid assay relative to control; type: functional, cell-based
T1 sequence (whole entry): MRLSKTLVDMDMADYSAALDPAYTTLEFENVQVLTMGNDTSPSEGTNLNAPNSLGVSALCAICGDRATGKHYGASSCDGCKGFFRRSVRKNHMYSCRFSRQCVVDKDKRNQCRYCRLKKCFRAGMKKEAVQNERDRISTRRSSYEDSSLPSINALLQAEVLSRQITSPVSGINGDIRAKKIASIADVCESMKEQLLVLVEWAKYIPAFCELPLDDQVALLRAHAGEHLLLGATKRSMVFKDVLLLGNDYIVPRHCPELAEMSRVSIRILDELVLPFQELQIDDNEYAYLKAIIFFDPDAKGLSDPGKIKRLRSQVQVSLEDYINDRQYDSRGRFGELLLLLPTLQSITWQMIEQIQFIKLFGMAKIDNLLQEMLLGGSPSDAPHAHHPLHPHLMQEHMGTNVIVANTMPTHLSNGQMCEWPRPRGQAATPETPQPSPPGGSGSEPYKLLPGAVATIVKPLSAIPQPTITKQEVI

[2] = target: T2, Hepatocyte nuclear factor 4-alpha (Homo sapiens, UniProt P41235); experiment: Agonist activity at human full length HNF4alpha nuclear receptor expressed in human HepG2/C3A cells co-transfected with LexADBD assessed as increase in transcriptional activity after 16 hrs by beta-galactosidase one hybrid assay; type: functional, cell-based
T2 sequence (P41235 whole entry): T1 sequence (whole entry)
How it was run: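 Yeast one-hybrid with LexA DNA-binding domain fusions of HNF4α (full length, AF-1-deleted, or LBD lacking F domain). Increasing compound concentrations applied to yeast for 16 h, then β-galactosidase assay. EC50 taken from the dose–response curves.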

[3] = Cytotoxicity against human HepG2/C3A cells after 48 hrs by MTT assay; type: functional, cell-based
[4] = target: T1, Hepatocyte nuclear factor 4-alpha (Homo sapiens); experiment: Agonist activity at human full length HNF4alpha nuclear receptor expressed in human HepG2/C3A cells co-transfected with LexADBD assessed as increase in transcriptional activity at 6.2 uM by beta-galactosidase one hybrid assay relative to control; type: functional, cell-based
[5] = target: T1, Hepatocyte nuclear factor 4-alpha (Homo sapiens); experiment: Stabilization of thermal denaturation-induced conformational change in human HNF4alpha nuclear receptor ligand binding domain assessed as change in transition temperature by thermofluor assay
How it was run: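 Human HNF4α LBD (aa 133–368), 6xHis-tagged, expressed in E. coli, purified under denaturing conditions, renatured and TEV-cleaved (apo). Protein at 0.3 mg/mL in 20 mM Tris-Cl pH 8.0, 100 mM NaCl, with 3× molar excess test compound and SYPRO Orange (20× working). Heated 20–90 °C at 1 °C/min. ΔTm = Tm − T0 against a water control; means of 3–6 independent experiments ± SE.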

[6] = target: T1, Hepatocyte nuclear factor 4-alpha (Homo sapiens); experiment: Agonist activity at human full length HNF4alpha nuclear receptor expressed in human HepG2/C3A cells co-transfected with LexADBD assessed as increase in transcriptional activity at 18.7 uM by beta-galactosidase one hybrid assay relative to control; type: functional, cell-based
[7] = target: T1, Hepatocyte nuclear factor 4-alpha (Homo sapiens); experiment: Activation of HNFalpha transcriptional activity in human […] cells transfected with ApoB-luc assessed as activation of luciferase reporter gene after 24 hrs; type: cell-based
How it was run: (§1)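 HepG2C3A cells seeded at 6 × 10⁴/well in DMEM, transfected 24 h later (JetPEI) with 800 ng total DNA: 250 ng ApoB-Luc or ApoCIII-Luc reporter, 250 ng β-galactosidase plasmid, HNF4α expression vector. Treated 24 h (DMSO 0.5% control). Luciferase read in lysate supernatant and normalised to β-gal (4-MUG fluorescence, ex 365/em 450 nm). Fold induction vs DMSO. At least three independent experiments, in triplicate.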

[8] = target: T1, Hepatocyte nuclear factor 4-alpha (Homo sapiens); experiment: Activation of HNFalpha transcriptional activity in human […] cells transfected with ApoCIII-luc assessed as activation of luciferase reporter gene after 24 hrs; type: cell-based; how it was run: as §1
HepG2/C3A [9] = experiment: Enhancement of beta-galactosidase activity in human HepG2/C3A cells transfected with LexACOUP-TFII assessed as increase in transcriptional activity after 16 hrs; type: functional, cell-based
HepG2/C3A [10] = experiment: Enhancement of beta-galactosidase activity in human HepG2/C3A cells transfected with Gal4 assessed as increase in transcriptional activity after 16 hrs; type: functional, cell-based
HepG2/C3A [11] = experiment: Enhancement of beta-galactosidase activity in human HepG2/C3A cells transfected with estrogen receptor assessed as increase in transcriptional activity after 16 hrs; type: functional, cell-based
[12] = target: T1, Hepatocyte nuclear factor 4-alpha (Homo sapiens); experiment: Agonist activity at human full length HNF4alpha nuclear receptor expressed in human HepG2/C3A cells co-transfected with LexADBD assessed as increase in transcriptional activity at 9.3 uM by beta-galactosidase one hybrid assay relative to control; type: functional, cell-based
[13] = target: T1, Hepatocyte nuclear factor 4-alpha (Homo sapiens); experiment: Agonist activity at AF1 deleted human HNF4alpha7 nuclear receptor expressed in human HepG2/C3A cells co-transfected with LexADBD assessed as increase in transcriptional activity after 16 hrs by beta-galactosidase one hybrid assay; type: functional, cell-based
[14] = target: T1, Hepatocyte nuclear factor 4-alpha (Homo sapiens); experiment: Agonist activity at human HNF4alpha7 nuclear receptor LBDdetaF expressed in human HepG2/C3A cells co-transfected with LexADBD assessed as increase in transcriptional activity after 16 hrs by beta-galactosidase one hybrid assay; type: functional, cell-based
[15] = target: T1, Hepatocyte nuclear factor 4-alpha (Homo sapiens); experiment: Agonist activity at human full length HNF4alpha nuclear receptor expressed in human HepG2/C3A cells co-transfected with LexADBD assessed as increase in transcriptional activity at 100 uM by beta-galactosidase one hybrid assay relative to control; type: functional, cell-based

Compound: O=[N+]([O-])c1cc2c(ccc3ccccc32)o1
- fold change (FC) [1]: 4.46
- EC50 [2]: 2090 nM
- IC50 [3]: 2510 nM

Compound: O=[N+]([O-])c1cc2c(ccc3cc(O)ccc32)o1
- fold change (FC) [4]: 11.1
- ΔTm [5]: 0.84 °C
- EC50 [2]: 1950 nM
- IC50 [3]: 5000 nM

Compound: O=[N+]([O-])c1oc2ccc3ccccc3c2c1CCO
- fold change (FC) [1]: 4.58
- EC50 [2]: 1220 nM
- IC50 [3]: 2040 nM

Compound: Cc1c([N+](=O)[O-])oc2ccc3ccccc3c12
- fold change (FC) [6]: 5.51
- Activity [7]: Dose-dependent effect
- Activity [8]: Dose-dependent effect
- EC50 [2]: 1280 nM
- IC50 [3]: > 5000 nM

Compound: COc1cc2ccccc2c2cc([N+](=O)[O-])oc12
- Activity (HepG2/C3A [9]): inactive
- Activity (HepG2/C3A [10]): inactive
- Activity (HepG2/C3A [11]): inactive
- EC50 [2]: 1470 nM
- IC50 [3]: 4400 nM
- fold change (FC) [12]: 6.6

Compound: COc1ccc2c(ccc3oc([N+](=O)[O-])cc32)c1
- Activity [13]: inactive
- Activity [14]: inactive
- EC50 [2]: 2570 nM
- IC50 [3]: 2240 nM
- fold change (FC) [12]: 8.05

Compound: COc1ccc2ccc3oc([N+](=O)[O-])cc3c2c1
- EC50 [2]: 2330 nM
- IC50 [3]: 2280 nM
- fold change (FC) [12]: 7.97

Compound: NC(=O)c1cc2c(ccc3ccccc32)o1
- fold change (FC) [15]: 2
- EC50 [2]: > 100000 nM
- IC50 [3]: > 5000 nM
